Activity calls are given as the source filed them. No cut-off for these calls is given here.
Legend:
[1] = target: Botulinum neurotoxin type A (Clostridium botulinum) (UniProt P0DPI0); assay: Inhibition of Clostridium botulinum recombinant BoNT/A light chain using N-terminal acetylated, C-terminal aminated SNAP-25 (187-203) as substrate at 20 uM by reverse-phase HPLC analysis
Procedure, shortened: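 Recombinant BoNT/A LC with SNAP-25 187–203 peptide substrate in 40 mM HEPES–0.05% Tween, pH 7.3, with 0.5 mg/mL BSA and 50 μM excess Zn, at 37 °C. Quenched with TFA; reverse-phase HPLC product/substrate peak areas give percent inhibition, run in duplicate.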

[2] = target: Botulinum neurotoxin type A (Clostridium botulinum, UniProt P0DPI0); assay: Inhibition of Clostridium botulinum recombinant BoNT/A light chain using N-terminal acetylated, C-terminal aminated SNAP-25 (187-203) as substrate by reverse-phase HPLC analysis
Botulinum neurotoxin type A, sequence (P0DPI0 2-448 limits assumed): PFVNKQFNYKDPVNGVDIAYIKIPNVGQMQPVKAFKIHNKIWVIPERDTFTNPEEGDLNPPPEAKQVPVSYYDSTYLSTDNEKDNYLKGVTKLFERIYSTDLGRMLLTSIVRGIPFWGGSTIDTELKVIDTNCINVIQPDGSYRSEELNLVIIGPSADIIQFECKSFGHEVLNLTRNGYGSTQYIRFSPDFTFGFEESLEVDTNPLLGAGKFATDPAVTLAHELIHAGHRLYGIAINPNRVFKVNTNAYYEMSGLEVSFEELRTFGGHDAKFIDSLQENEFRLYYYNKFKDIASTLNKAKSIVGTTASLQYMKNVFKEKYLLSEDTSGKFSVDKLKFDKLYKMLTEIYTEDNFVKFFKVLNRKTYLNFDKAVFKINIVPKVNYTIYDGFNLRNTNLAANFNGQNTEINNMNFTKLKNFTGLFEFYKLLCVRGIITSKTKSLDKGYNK
Procedure, shortened: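 Same HPLC LC cleavage assay (pH 7.3 HEPES/Tween, BSA, excess Zn, 37 °C). […] Ki comes from velocity versus substrate at several inhibitor levels, globally fit to a competitive model.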

Plasmodium falciparum [3] = assay: Antimalarial activity against CQ-resistant, MFQ-susceptible Plasmodium falciparum W2 clone Indochina 1 isolate assessed as inhibition of parasite proliferation by MSF assay; assay type: functional, organism-based
Procedure, shortened: (§1)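 SYBR Green I fluorescence (MSF) microtiter drug-sensitivity assay: malarial DNA content is the measure of in vitro parasite proliferation. Resistance index is the IC90 ratio of the resistant strain to D6.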

Plasmodium falciparum [4] = assay: Antimalarial activity against CQ, MFQ-susceptible Plasmodium falciparum D6 clone Sierra 1/UNC isolate assessed as inhibition of parasite proliferation by MSF assay; assay type: functional, organism-based; procedure, shortened: as §1
Plasmodium falciparum [5] = assay: Antimalarial activity against CQ, MFQ-resistant Plasmodium falciparum TM91C235 clone Southeast asian isolate assessed as inhibition of parasite proliferation by MSF assay; assay type: functional, organism-based; procedure, shortened: as §1
HepG2 = assay: Cytotoxicity against human HepG2 cells assessed as cell viability after 48 hrs by MTT assay; assay type: cell-based; conditions: HepG2, 48 h
[6] = Selectivity index, ratio of IC50 for human HepG2 cells to IC50 for CQ-resistant, MFQ-susceptible Plasmodium falciparum W2 clone Indochina 1 isolate; assay type: toxicity, cell-based; conditions: read-out: Ratio IC50
[7] = Selectivity index, ratio of IC50 for human HepG2 cells to IC50 for CQ, MFQ-susceptible Plasmodium falciparum D6 clone Sierra 1/UNC isolate; assay type: toxicity, cell-based; conditions: read-out: Ratio IC50
[8] = Selectivity index, ratio of IC50 for human HepG2 cells to IC50 for CQ, MFQ-resistant Plasmodium falciparum TM91C235 clone Southeast asian isolate; assay type: toxicity, cell-based; conditions: read-out: Ratio IC50
[9] = Half life in human liver microsomes; assay type: ADME; conditions: liver microsomes
[10] = Half life in mouse liver microsomes; assay type: ADME; conditions: liver microsomes
Plasmodium falciparum [11] = assay: Resistance index, ratio of IC50 for CQ, MFQ-resistant Plasmodium falciparum TM91C235 clone Southeast asian isolate to IC50 for CQ, MFQ-susceptible Plasmodium falciparum D6 clone Sierra 1/UNC isolate; assay type: functional
Plasmodium falciparum [12] = assay: Resistance index, ratio of IC50 for CQ-resistant, MFQ-susceptible Plasmodium falciparum W2 clone Indochina 1 isolate to IC50 for CQ, MFQ-susceptible Plasmodium falciparum D6 clone Sierra 1/UNC isolate; assay type: functional
Plasmodium falciparum [13] = assay: Resistance index, ratio of IC90 for CQ, MFQ-resistant Plasmodium falciparum TM91C235 clone Southeast asian isolate to IC90 for CQ, MFQ-susceptible Plasmodium falciparum D6 clone Sierra 1/UNC isolate; assay type: functional; procedure, shortened: as §1
Plasmodium falciparum [14] = assay: Resistance index, ratio of IC90 for CQ-resistant, MFQ-susceptible Plasmodium falciparum W2 clone Indochina 1 isolate to IC90 for CQ, MFQ-susceptible Plasmodium falciparum D6 clone Sierra 1/UNC isolate; assay type: functional; procedure, shortened: as §1
PBMC = assay: Cytotoxicity against human PBMC assessed as inhibition of cell survival after 72 hrs; assay type: cell-based
Procedure, shortened: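 PBMC from heparinized healthy-donor blood (Histopaque) in RPMI-1640 with 10% FCS and PHA stimulation, 200 000 cells/well, with compounds in DMSO, 72 h at 37 °C, 6% CO2.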

Plasmodium berghei = assay: Antimalarial activity against Plasmodium berghei infected in ICR mouse assessed as host survival at 40 to 160 mg/kg/day, po administered on day 3, 4 and 5 post-infection measured on day 13 after infection; assay type: functional, organism-based
Mus musculus = assay: Toxicity in ICR mouse infected with Plasmodium berghei assessed as tissue damage at 40 to 160 mg/kg/day, po administered on day 3, 4 and 5 post-infection; assay type: organism-based; design: route oral; conditions: in vivo

Botulinum neurotoxin type A (Clostridium botulinum), sequence (P0DPI0 2-448 limits assumed): as above

For `CC(=O)O[C@H]1C[C@H]2[C@@H]([C@H](OC(C)=O)C[C@@H]3C[C@H](N(C)C)CC[C@@]32C)[C@@H]2CC[C@H]([C@H](C)CCCNCCNc3ccnc4cc(Cl)ccc34)[C@@]12C`, the inhibition [1] was 93.5%, the IC50 [2] was 1020 nM and the IC50 (Plasmodium falciparum [3]) was 19.7 nM. The IC50 (Plasmodium falciparum [4]) was 42.3 nM, the IC50 (Plasmodium falciparum [5]) was 32.4 nM and the IC50 (HepG2) was 14100 nM. For the same molecule, the selectivity ratio [6] was 714, the selectivity ratio [7] was 333 and the selectivity ratio [8] was 435. For the same molecule, the half-life [9] was 1 h, the half-life [10] was 1 h and the “Ratio IC50” value (Plasmodium falciparum [11]) was 0.77. For the same molecule, the “Ratio IC50” value (Plasmodium falciparum [12]) was 47.

`CC(=O)O[C@H]1C[C@H]2[C@@H]([C@H](OC(C)=O)C[C@@H]3C[C@H](N)CC[C@@]32C)[C@@H]2CC[C@H]([C@H](C)CCCN(C)CCNc3ccnc4cc(Cl)ccc34)[C@@]12C` showed an inhibition [1] of 89.5%, an IC50 [2] of 1140 nM and an IC50 (Plasmodium falciparum [3]) of 2.88 nM. It also gave an IC90 (Plasmodium falciparum [3]) of 3.74 nM, an IC50 (Plasmodium falciparum [4]) of 3.6 nM and an IC90 (Plasmodium falciparum [4]) of 4.46 nM. For the same molecule, the IC50 (Plasmodium falciparum [5]) was 6.18 nM, the IC90 (Plasmodium falciparum [5]) was 9.2 nM and the Ratio (Plasmodium falciparum [13]) was 2.06. For the same molecule, the Ratio (Plasmodium falciparum [14]) was 0.84, the IC50 (HepG2) was 14400 nM and the selectivity ratio [6] was 4990. It also gave a selectivity ratio [7] of 4000, a selectivity ratio [8] of 2330 and an IC50 (PBMC) of 2590 nM. The half-life [9] was 1 h, the half-life [10] was 1 h and the Activity (Plasmodium berghei) was “inactive”. For the same molecule, the Activity (Mus musculus) was “Non-toxic”.
